Measurements from ChEMBL document CHEMBL1821590, “Novel dihydropyrimidines and its pyrazole derivatives: synthesis and pharmacological screening” (Eur J Med Chem, 2011).
In brackets after ≈: the same amount, converted by molar mass.

What was measured:
Assay type in all cases: functional
Candida albicans [1] = experiment: Antimicrobial activity against Candida albicans at 25 ug/ml by paper disc method; conditions: read-out: IZ
Outline: (§1)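 Paper disc method against A. niger and C. albicans, with compounds at 25, 50 and 100 µg/mL. Amphotericin-B as standard.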

Bacillus subtilis [2] = experiment: Antimicrobial activity against Bacillus subtilis at 100 ug/ml by agar plate diffusion technique; conditions: read-out: IZ
Outline: (§2)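 Agar plate diffusion against E. coli, P. aeruginosa, S. aureus and B. subtilis, with compounds at 25, 50 and 100 µg/mL. Streptomycin as standard.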

Candida albicans [3] = experiment: Antimicrobial activity against Candida albicans at 50 ug/ml by paper disc method; conditions: read-out: IZ; outline: as §1
Pseudomonas aeruginosa [4] = experiment: Antimicrobial activity against Pseudomonas aeruginosa at 50 ug/ml by agar plate diffusion technique; conditions: read-out: IZ; outline: as §2
Metaphire posthuma [5] = experiment: Anthelmintic activity against Pheretima posthuma assessed as time taken for parasite death at 0.2% w/v
Outline: (§3)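 Earthworms (Pheretima posthuma, spelled Perituma posthuma in text) exposed to test compounds at 0.1, 0.2 and 0.5% w/v. Albendazole served as standard, with an untreated control. Paralysis was recorded as the time until worms became motionless, then time to death was recorded, in minutes. Each value is the mean of three determinations with S.D.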

Escherichia coli [6] = experiment: Antimicrobial activity against Escherichia coli at 100 ug/ml by agar plate diffusion technique; conditions: read-out: IZ; outline: as §2
Escherichia coli [7] = experiment: Antimicrobial activity against Escherichia coli at 50 ug/ml by agar plate diffusion technique; conditions: read-out: IZ; outline: as §2
Escherichia coli [8] = experiment: Antimicrobial activity against Escherichia coli at 25 ug/ml by agar plate diffusion technique; conditions: read-out: IZ; outline: as §2
[9] = Antioxidant activity assessed as nitric oxide radical scavenging activity after 150 mins
Outline: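 10 mM sodium nitroprusside (4 mL), PBS pH 7.4 (1 mL) and sample or ascorbic acid in DMSO (1 mL, 12.5–100 µg/mL), incubated 150 min at 25 °C. Nitrite detected with sulphanilic acid (5 min) then naphthylethylenediamine (30 min, diffused light). Read at […]. Triplicate. % inhibition = [1 − (Vt/Vc)] × 100. IC50 derived from it.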

Metaphire posthuma [10] = experiment: Anthelmintic activity against Pheretima posthuma assessed as time taken for complete parasite paralysis at 0.2% w/v
Outline: (§4)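 Earthworms (Pheretima posthuma) exposed to test solutions at 0.1, 0.2 and 0.5% w/v; time in minutes to complete paralysis (worms motionless) recorded. Albendazole as standard. Mean of three determinations ± S.D.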

[11] = Antioxidant activity assessed as potassium ferricyanide ion reducing power after 20 mins
Outline: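 Oyaizu method. Samples or ascorbic acid in DMF (12.5–100 µg/mL) mixed with 0.2 M phosphate buffer pH 6.6 and 1% potassium ferricyanide, 20 min at 50 °C. 10% TCA added, centrifuged. Supernatant mixed with water and 0.1% FeCl3, read at 700 nm. % = [(Vt/Vc) − 1] × 100. IC50 derived.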

Bacillus subtilis [12] = experiment: Antimicrobial activity against Bacillus subtilis at 50 ug/ml by agar plate diffusion technique; conditions: read-out: IZ; outline: as §2
Pseudomonas aeruginosa [13] = experiment: Antimicrobial activity against Pseudomonas aeruginosa at 100 ug/ml by agar plate diffusion technique; conditions: read-out: IZ; outline: as §2
[14] = Antiinflammatory activity assessed as inhibition of albumin denaturation at 100 ug/ml by UV-visible spectrophotometry
Outline: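 Compounds dissolved in minimal DMF, diluted in PBS pH 7.4 (final DMF <2.5%). 1 mL test solution (100 µg/mL) plus 1 mL 1% albumin in PBS, 15 min at 27 ± 1 °C, then heated 10 min at 60 ± 1 °C. After cooling, turbidity read at 660 nm. % inhibition = [(Vt/Vc) − 1] × 100 against a no-drug control. Triplicate, averaged. Diclofenac standard.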

Aspergillus niger [15] = experiment: Antimicrobial activity against Aspergillus niger at 25 ug/ml by paper disc method; conditions: read-out: IZ; outline: as §1
Candida albicans [16] = experiment: Antimicrobial activity against Candida albicans at 100 ug/ml by paper disc method; conditions: read-out: IZ; outline: as §1
Bacillus subtilis [17] = experiment: Antimicrobial activity against Bacillus subtilis at 25 ug/ml by agar plate diffusion technique; conditions: read-out: IZ; outline: as §2
[18] = Antioxidant activity assessed as inhibition of lipid peroxidation using egg lecithin liposomes incubated for 1 hr
Outline: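 Egg lecithin (3 mg/mL, phosphate buffer pH 7.4) sonicated 10 min to form liposomes. Sample or ascorbic acid (12.5–100 µg/mL) added. Peroxidation induced with FeCl3 and L-ascorbic acid, 1 h at 37 °C. Stopped with HCl/TCA/TBA/BHA, boiled 15 min, centrifuged, supernatant read at 532 nm. Triplicate. % inhibition vs control. IC50 derived.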

Metaphire posthuma [19] = experiment: Anthelmintic activity against Pheretima posthuma assessed as time taken for parasite death at 0.5% w/v; outline: as §3
Aspergillus niger [20] = experiment: Antimicrobial activity against Aspergillus niger at 100 ug/ml by paper disc method; conditions: read-out: IZ; outline: as §1
Pseudomonas aeruginosa [21] = experiment: Antimicrobial activity against Pseudomonas aeruginosa at 25 ug/ml by agar plate diffusion technique; conditions: read-out: IZ; outline: as §2
Aspergillus niger [22] = experiment: Antimicrobial activity against Aspergillus niger at 50 ug/ml by paper disc method; conditions: read-out: IZ; outline: as §1
Metaphire posthuma [23] = experiment: Anthelmintic activity against Pheretima posthuma assessed as time taken for parasite death at 0.1% w/v; outline: as §3
[24] = Antioxidant activity assessed as hydrogen peroxide scavenging activity after 10 mins
Outline: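 H2O2 (20 mM) in PBS pH 7.4. 1 mL of sample or ascorbic acid in methanol (12.5–100 µg/mL) added to 2 mL H2O2 solution. A230 read after 10 min. % inhibition = [1 − (Vt/Vc)] × 100. Triplicate, averaged. IC50 derived from % inhibition across concentrations.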

Metaphire posthuma [25] = experiment: Anthelmintic activity against Pheretima posthuma assessed as time taken for complete parasite paralysis at 0.1% w/v; outline: as §4
Metaphire posthuma [26] = experiment: Anthelmintic activity against Pheretima posthuma assessed as time taken for complete parasite paralysis at 0.5% w/v; outline: as §4
Staphylococcus aureus [27] = experiment: Antimicrobial activity against Staphylococcus aureus at 50 ug/ml by agar plate diffusion technique; conditions: read-out: IZ; outline: as §2
Staphylococcus aureus [28] = experiment: Antimicrobial activity against Staphylococcus aureus at 25 ug/ml by agar plate diffusion technique; conditions: read-out: IZ; outline: as §2
Staphylococcus aureus [29] = experiment: Antimicrobial activity against Staphylococcus aureus at 100 ug/ml by agar plate diffusion technique; conditions: read-out: IZ; outline: as §2

Row | Structure (SMILES) | zone of inhibition at 25 µg/mL (Candida albicans [1]) [mm] | zone of inhibition at 100 µg/mL (Bacillus subtilis [2]) [mm] | zone of inhibition at 50 µg/mL (Candida albicans [3]) [mm] | Time (Metaphire posthuma [5]) [min] | IC50 [9] [µg/mL] | Time (Metaphire posthuma [10]) [min] | IC50 [11] [µg/mL] | zone of inhibition at 50 µg/mL (Bacillus subtilis [12]) [mm] | inhibition [14] [%] | zone of inhibition at 25 µg/mL (Aspergillus niger [15]) [mm] | zone of inhibition at 100 µg/mL (Candida albicans [16]) [mm] | zone of inhibition at 25 µg/mL (Bacillus subtilis [17]) [mm] | IC50 [18] [µg/mL] | Time (Metaphire posthuma [19]) [min] | zone of inhibition at 100 µg/mL (Aspergillus niger [20]) [mm] | zone of inhibition at 50 µg/mL (Aspergillus niger [22]) [mm] | Time (Metaphire posthuma [23]) [min] | IC50 [24] [µg/mL] | Time (Metaphire posthuma [25]) [min] | Time (Metaphire posthuma [26]) [min] | further results
1 | CN(C)c1ccc(-c2nc(NN)n(C)c(=O)c2C#N)cc1 | 9.14 | 14.5 | 9 | 46.44 | 69 (≈ 243 µM) | 26.35 | 81 (≈ 285 µM) | 10.5 | 12.6 | 7.14 | 15.3 | 8.1 | 63 (≈ 222 µM) | 43.34 | 15.8 | 9.48 | 54.22 | 66 (≈ 232 µM) | 28.25 | 25.64 | zone of inhibition at 50 µg/mL (Pseudomonas aeruginosa [4]): 6.27 mm; zone of inhibition at 100 µg/mL (Escherichia coli [6]): 8.28 mm; zone of inhibition at 50 µg/mL (Escherichia coli [7]): 7.82 mm; zone of inhibition at 25 µg/mL (Escherichia coli [8]): 5.74 mm; zone of inhibition at 100 µg/mL (Pseudomonas aeruginosa [13]): 8.83 mm; zone of inhibition at 25 µg/mL (Pseudomonas aeruginosa [21]): 5.78 mm
2 | O=C(O)Cc1ccccc1Nc1c(Cl)cccc1Cl | – | – | – | – | – | – | – | – | 83.3 | – | – | – | – | – | – | – | – | – | – | – | –
3 | COc1ccc(-c2nc(NN)n(C)c(=O)c2C#N)cc1 | 8.14 | 13.6 | 10.7 | 60.22 | 56 (≈ 206 µM) | 45.23 | 41 (≈ 151 µM) | 10.3 | 20.6 | 8.32 | 15.8 | 9.26 | 39 (≈ 144 µM) | 57.45 | 17 | 10 | 62.32 | 32 (≈ 118 µM) | 47.23 | 42.6 | zone of inhibition at 50 µg/mL (Pseudomonas aeruginosa [4]): 6.96 mm; zone of inhibition at 100 µg/mL (Escherichia coli [6]): 7.49 mm; zone of inhibition at 50 µg/mL (Escherichia coli [7]): 7.71 mm; zone of inhibition at 25 µg/mL (Escherichia coli [8]): 6.28 mm; zone of inhibition at 100 µg/mL (Pseudomonas aeruginosa [13]): 7.21 mm; zone of inhibition at 25 µg/mL (Pseudomonas aeruginosa [21]): 5 mm
4 | Cn1c(NN)nc(-c2ccco2)c(C#N)c1=O | 8.26 | 14.2 | 10.2 | 57.48 | 65 (≈ 281 µM) | 40.73 | 64 (≈ 277 µM) | 13.3 | 36.6 | 9.82 | 16 | 10.8 | 78 (≈ 337 µM) | 50.98 | 17.6 | 10.1 | 61.58 | 58 (≈ 251 µM) | 43.73 | 37.52 | zone of inhibition at 50 µg/mL (Staphylococcus aureus [27]): 10.5 mm; zone of inhibition at 25 µg/mL (Staphylococcus aureus [28]): 8.02 mm; zone of inhibition at 100 µg/mL (Staphylococcus aureus [29]): 12.2 mm
5 | COc1cccc(-c2nc(SC)n(C)c(=O)c2C#N)c1OC | 10.5 | 20.3 | 13 | 60.44 | 67 (≈ 211 µM) | 57.18 | 54 (≈ 170 µM) | 14.4 | 38.2 | 9.25 | 19.5 | 10.4 | 48 (≈ 151 µM) | 56.08 | 19.7 | 12 | 83.02 | 43 (≈ 135 µM) | 75.54 | 41.47 | zone of inhibition at 50 µg/mL (Pseudomonas aeruginosa [4]): 8.25 mm; zone of inhibition at 100 µg/mL (Pseudomonas aeruginosa [13]): 9.93 mm; zone of inhibition at 25 µg/mL (Pseudomonas aeruginosa [21]): 5.86 mm
